The target of test [1] is 5'-AMP-activated protein kinase catalytic subunit alpha-1 (Homo sapiens) (UniProt Q13131). As to the kind of experiment: Inhibition of human AMPK-alpha1 assessed as remaining activity at 1 uM by ATP-competition binding assay relative to control. The method, boiled down: (§1)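 KINOMEscan ATP-site-dependent competition binding panel of 395 human kinases, with compound tested at 1 μM. Binding is reported as remaining signal relative to control.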

Test [2] concerns the target Fibroblast growth factor receptor 3 (Homo sapiens) (UniProt P22607). The test is described as follows: Inhibition of human FGFR3 assessed as remaining activity at 1 uM by ATP-competition binding assay relative to control. The essentials:
(§2)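 Single-point profiling at 1μM in an ATP-site-dependent competition binding assay across a panel of 395 human kinases, including mutant forms. The read-out is kinase binding signal in the presence of test agent, expressed as inhibition relative to the control signal. This screen assessed noncovalent binding interactions.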

The target of test [3] is Serine/threonine-protein kinase 17A (Homo sapiens) (UniProt Q9UEE5). As to the kind of experiment: Inhibition of human DRAK1 assessed as remaining activity at 1 uM by ATP-competition binding assay relative to control. The essentials:
as §1

Test [4] is described as follows: Antileukemic activity against human CLL mononuclear cells xenografted NSG mouse assessed as inhibition in cell proliferation measuring by Ki67 expression level at 0.3 to 0.16 mg/ml preadministered with compound via drinking water and measured after 3 weeks by flow cytometry analysis relative to control. In kind it is functional. Conditions: dose 0.3-0.16 mg/ml, at 0.16 to 0.3 mg/mL. The essentials:
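Primary CLL patient mononuclear cells (1 × 10^8 per mouse) engrafted into NSG mice on day 0 after busulfan priming on day −1. Vehicle or drug was given in drinking water from day −1. Mice were killed 3 weeks after engraftment; spleens homogenized, filtered and RBC-lysed; whole blood collected. Six patients, 2–5 mice per patient; paired t-test per patient.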

The target of test [5] is Serine/threonine-protein kinase MAK (Homo sapiens) (UniProt P20794). The test is described as follows: Inhibition of human MAK assessed as remaining activity at 1 uM by ATP-competition binding assay relative to control. The essentials:
as §2

Test [6] concerns the target Leukocyte tyrosine kinase receptor (Homo sapiens) (UniProt P29376). As to the kind of experiment: Inhibition of human LTK assessed as remaining activity at 1 uM by ATP-competition binding assay relative to control. The method, boiled down:
as §2

The target in test [7] is Proto-oncogene tyrosine-protein kinase Src (Homo sapiens) (UniProt P12931). The test is described as follows: Inhibition of human SRC assessed as remaining activity at 1 uM by ATP-competition binding assay relative to control. The essentials:
(§3)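 Single-concentration (1 μM) screen in an ATP-site-dependent competition binding assay (KINOMEscan, outsourced) covering 395 human kinases, mutants included. Non-covalent binding was read as the remaining signal relative to the control signal.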

The target in test [8] is Tyrosine-protein kinase Blk (Homo sapiens) (UniProt P51451). As to the kind of experiment: Inhibition of human BLK assessed as remaining activity at 1 uM by ATP-competition binding assay relative to control. The essentials: as §1
Test [9] has as its target Receptor tyrosine-protein kinase erbB-2 (Homo sapiens) (UniProt P04626). The test is described as follows: Inhibition of human ERBB2 assessed as remaining activity at 1 uM by ATP-competition binding assay relative to control. The essentials: as §2
Test [10] addresses Tyrosine-protein kinase Lck (Homo sapiens) (UniProt P06239). The test is described as follows: Inhibition of human LCK assessed as remaining activity at 1 uM by ATP-competition binding assay relative to control. The method, boiled down: as §2
Test [11] deals with Mast/stem cell growth factor receptor Kit (Homo sapiens), P10721 [V559D,T670I]. As to the kind of experiment: Inhibition of human KIT V559D/T670I mutant assessed as remaining activity at 1 uM by ATP-competition binding assay relative to control. The method, boiled down: as §2
Test [12] concerns Epidermal growth factor receptor (Homo sapiens), P00533 [UNDEFINED MUTATION]. The test is described as follows: Inhibition of human EGFR E746-A750del mutant assessed as remaining activity at 1 uM by ATP-competition binding assay relative to control. The essentials: (§4)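 KINOMEscan ATP-site-dependent competition binding assay across a 395-kinase human panel including mutants; compound tested at 1μM; binding expressed relative to control signal.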

The target of test [13] is cGMP-dependent protein kinase 1 (Homo sapiens) (UniProt Q13976). The test is described as follows: Inhibition of human PRKG1 assessed as remaining activity at 1 uM by ATP-competition binding assay relative to control. The essentials: as §3
Test [14] addresses SRSF protein kinase 2 (Homo sapiens) (UniProt P78362). The test is described as follows: Inhibition of human SRPK2 assessed as remaining activity at 1 uM by ATP-competition binding assay relative to control. The essentials:
as §3

A further test concerns Splenocyte. As to the kind of experiment: In vivo inhibition of BCR signaling in female […] mouse assessed as change in CD86 expression at 25 mg/kg, po administered and measured after stimulation with anti-IgM for 18 h by flow cytometry analysis. In kind it is functional, organism-based. The method, boiled down: (§5)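 Female C57BL/6 mice (5/group) received vehicle or 25 mg/kg drug by oral gavage at time zero, with spleens taken at time points from 3 to 24 h. Splenocytes were stimulated ex vivo with goat anti-mouse IgM at 10μg/mL for 18 h at 37°C in 5% CO2, then Fc-blocked and stained for CD19 plus CD69, CD86 or phospho-S6(S235/236), with 7-AAD to exclude dead cells. Read-out was flow cytometry on >5,000 gated CD19+ cells, compared with vehicle.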

Test [15] concerns the target Tyrosine-protein kinase Tec (Homo sapiens) (UniProt P42680). The test is described as follows: Inhibition of human TEC assessed as remaining activity at 1 uM by ATP-competition binding assay relative to control. The method, boiled down:
as §4

Test [16] has as its target Calcium/calmodulin-dependent protein kinase type II subunit gamma (Homo sapiens) (UniProt Q13555). The test is described as follows: Inhibition of human CAMK2G assessed as remaining activity at 1 uM by ATP-competition binding assay relative to control. The essentials: as §1
In test [17] the target is Serine/threonine-protein kinase PAK 1 (Homo sapiens) (UniProt Q13153). The test is described as follows: Inhibition of human PAK1 assessed as remaining activity at 1 uM by ATP-competition binding assay relative to control. The method, boiled down:
as §2

In test [18] the target is Activated CDC42 kinase 1 (Homo sapiens) (UniProt Q07912). The test is described as follows: Inhibition of human TNK2 assessed as remaining activity at 1 uM by ATP-competition binding assay relative to control. The essentials:
as §3

The target of test [19] is Tyrosine-protein kinase Tec (Homo sapiens) (UniProt P42680). The test is described as follows: Inhibition of human TEC at < 100 nM by ATP-Competition Binding Assay.
Test [20] concerns Receptor-type tyrosine-protein kinase FLT3 (Homo sapiens), P36888 [D835H]. The test is described as follows: Inhibition of human FLT3 D835H mutant assessed as remaining activity at 1 uM by ATP-competition binding assay relative to control. The essentials: as §2
Test [21] concerns the target 5'-AMP-activated protein kinase catalytic subunit alpha-2 (Homo sapiens) (UniProt P54646). As to the kind of experiment: Inhibition of human AMPK-alpha2 assessed as remaining activity at 1 uM by ATP-competition binding assay relative to control. The essentials: as §1
The target of test [22] is Serine/threonine-protein kinase RIO2 (Homo sapiens) (UniProt Q9BVS4). The test is described as follows: Inhibition of human RIOK2 assessed as remaining activity at 1 uM by ATP-competition binding assay relative to control. The essentials:
as §3

Test [23] can be described thus: In vivo inhibition of BCR signaling in female […] mouse assessed as B-cell function at 25 mg/kg, po administered for 24 hrs and measured after stimulation with anti-IgM for 18 h by flow cytometry analysis relative to control. In kind it is functional, Splenocyte. Details: scale not given: the % may be the effect or the level left. The method, boiled down: as §5

Experimental findings from ChEMBL document CHEMBL5678815 (Clin Cancer Res, 2017) are described below.

Molecules are shown by their SMILES. The source made the active and inactive calls. No cut-off for these calls is given here.

Sequence of Tyrosine-protein kinase Tec (Homo sapiens) (P42680 whole entry): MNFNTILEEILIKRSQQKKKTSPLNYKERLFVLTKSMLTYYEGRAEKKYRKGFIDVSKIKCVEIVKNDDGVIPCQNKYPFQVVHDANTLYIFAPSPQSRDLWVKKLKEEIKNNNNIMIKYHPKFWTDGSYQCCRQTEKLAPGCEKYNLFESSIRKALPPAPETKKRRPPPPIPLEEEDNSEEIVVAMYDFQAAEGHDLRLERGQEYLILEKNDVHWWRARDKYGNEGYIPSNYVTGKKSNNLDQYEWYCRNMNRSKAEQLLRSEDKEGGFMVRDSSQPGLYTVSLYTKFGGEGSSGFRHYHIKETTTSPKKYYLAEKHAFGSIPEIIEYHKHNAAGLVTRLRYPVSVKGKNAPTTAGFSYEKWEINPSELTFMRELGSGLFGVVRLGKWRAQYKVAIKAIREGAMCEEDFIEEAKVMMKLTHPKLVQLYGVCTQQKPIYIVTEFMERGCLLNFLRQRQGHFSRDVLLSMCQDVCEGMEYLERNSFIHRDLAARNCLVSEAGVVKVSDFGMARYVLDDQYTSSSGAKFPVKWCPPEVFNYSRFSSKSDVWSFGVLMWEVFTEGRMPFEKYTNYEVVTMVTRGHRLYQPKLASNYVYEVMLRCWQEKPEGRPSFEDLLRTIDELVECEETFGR
Sequence of cGMP-dependent protein kinase 1 (Homo sapiens) (Q13976 whole entry): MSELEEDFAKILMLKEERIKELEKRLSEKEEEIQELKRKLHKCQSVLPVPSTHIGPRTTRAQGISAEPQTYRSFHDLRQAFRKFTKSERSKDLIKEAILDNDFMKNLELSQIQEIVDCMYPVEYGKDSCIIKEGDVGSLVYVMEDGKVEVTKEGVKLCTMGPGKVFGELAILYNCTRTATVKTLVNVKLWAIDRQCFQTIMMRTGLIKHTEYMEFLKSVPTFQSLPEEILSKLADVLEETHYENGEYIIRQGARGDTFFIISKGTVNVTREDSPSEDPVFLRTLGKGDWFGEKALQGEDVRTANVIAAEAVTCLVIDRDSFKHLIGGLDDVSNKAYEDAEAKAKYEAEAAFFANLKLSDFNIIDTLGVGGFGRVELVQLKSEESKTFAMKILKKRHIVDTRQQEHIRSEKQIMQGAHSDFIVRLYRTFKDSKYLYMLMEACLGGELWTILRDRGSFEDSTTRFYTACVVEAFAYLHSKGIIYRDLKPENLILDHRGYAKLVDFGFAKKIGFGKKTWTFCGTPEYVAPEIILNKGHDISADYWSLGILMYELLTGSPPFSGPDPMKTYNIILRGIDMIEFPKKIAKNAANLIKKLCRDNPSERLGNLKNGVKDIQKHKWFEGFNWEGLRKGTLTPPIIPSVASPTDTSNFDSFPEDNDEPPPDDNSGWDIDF
Sequence of Serine/threonine-protein kinase RIO2 (Homo sapiens) (Q9BVS4 whole entry, looked up): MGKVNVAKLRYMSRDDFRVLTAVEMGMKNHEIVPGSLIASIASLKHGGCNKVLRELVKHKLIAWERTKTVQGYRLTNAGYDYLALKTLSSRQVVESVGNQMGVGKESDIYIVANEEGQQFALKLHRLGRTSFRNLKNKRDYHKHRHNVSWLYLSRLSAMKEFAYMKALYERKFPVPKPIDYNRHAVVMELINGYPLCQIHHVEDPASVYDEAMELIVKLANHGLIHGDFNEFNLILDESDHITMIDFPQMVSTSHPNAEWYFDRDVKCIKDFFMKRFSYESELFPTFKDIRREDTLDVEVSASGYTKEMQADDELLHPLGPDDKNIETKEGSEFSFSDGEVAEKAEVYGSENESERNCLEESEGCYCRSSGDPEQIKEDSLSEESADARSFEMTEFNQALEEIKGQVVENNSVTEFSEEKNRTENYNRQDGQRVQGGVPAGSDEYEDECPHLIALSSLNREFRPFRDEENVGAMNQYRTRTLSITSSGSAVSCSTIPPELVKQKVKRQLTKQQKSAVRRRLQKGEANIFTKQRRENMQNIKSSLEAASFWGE
Sequence of Tyrosine-protein kinase Lck (Homo sapiens) (P06239 2-509 limits assumed): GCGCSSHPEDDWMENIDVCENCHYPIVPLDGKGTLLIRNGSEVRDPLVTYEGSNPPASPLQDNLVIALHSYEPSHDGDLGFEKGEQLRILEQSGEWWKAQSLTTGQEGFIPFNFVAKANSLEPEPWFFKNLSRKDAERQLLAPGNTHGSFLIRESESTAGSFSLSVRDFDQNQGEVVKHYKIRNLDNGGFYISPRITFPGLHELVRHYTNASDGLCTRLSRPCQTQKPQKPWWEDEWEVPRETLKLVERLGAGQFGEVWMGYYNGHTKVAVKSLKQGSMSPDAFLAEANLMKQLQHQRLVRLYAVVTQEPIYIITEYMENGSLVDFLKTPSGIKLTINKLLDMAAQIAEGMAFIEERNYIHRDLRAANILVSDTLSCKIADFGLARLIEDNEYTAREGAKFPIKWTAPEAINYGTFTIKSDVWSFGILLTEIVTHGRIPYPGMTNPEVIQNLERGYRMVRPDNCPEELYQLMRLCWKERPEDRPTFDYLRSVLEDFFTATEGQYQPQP
Sequence of Serine/threonine-protein kinase PAK 1 (Homo sapiens) (Q13153 whole entry): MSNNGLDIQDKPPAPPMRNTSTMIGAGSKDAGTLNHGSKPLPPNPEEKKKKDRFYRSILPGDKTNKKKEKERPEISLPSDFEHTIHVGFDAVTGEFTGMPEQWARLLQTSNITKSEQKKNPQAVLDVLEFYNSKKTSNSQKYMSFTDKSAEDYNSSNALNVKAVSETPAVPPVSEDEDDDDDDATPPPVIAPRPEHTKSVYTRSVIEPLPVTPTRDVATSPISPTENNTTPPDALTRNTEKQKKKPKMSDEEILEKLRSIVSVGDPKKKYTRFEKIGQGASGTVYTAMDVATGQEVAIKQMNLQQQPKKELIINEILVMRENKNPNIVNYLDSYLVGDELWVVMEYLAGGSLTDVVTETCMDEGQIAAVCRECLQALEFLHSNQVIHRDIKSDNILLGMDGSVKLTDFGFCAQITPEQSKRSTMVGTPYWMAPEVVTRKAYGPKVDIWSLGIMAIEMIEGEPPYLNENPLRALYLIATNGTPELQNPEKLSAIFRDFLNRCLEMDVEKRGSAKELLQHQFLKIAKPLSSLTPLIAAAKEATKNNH
Sequence of Proto-oncogene tyrosine-protein kinase Src (Homo sapiens) (P12931 2-536 limits assumed): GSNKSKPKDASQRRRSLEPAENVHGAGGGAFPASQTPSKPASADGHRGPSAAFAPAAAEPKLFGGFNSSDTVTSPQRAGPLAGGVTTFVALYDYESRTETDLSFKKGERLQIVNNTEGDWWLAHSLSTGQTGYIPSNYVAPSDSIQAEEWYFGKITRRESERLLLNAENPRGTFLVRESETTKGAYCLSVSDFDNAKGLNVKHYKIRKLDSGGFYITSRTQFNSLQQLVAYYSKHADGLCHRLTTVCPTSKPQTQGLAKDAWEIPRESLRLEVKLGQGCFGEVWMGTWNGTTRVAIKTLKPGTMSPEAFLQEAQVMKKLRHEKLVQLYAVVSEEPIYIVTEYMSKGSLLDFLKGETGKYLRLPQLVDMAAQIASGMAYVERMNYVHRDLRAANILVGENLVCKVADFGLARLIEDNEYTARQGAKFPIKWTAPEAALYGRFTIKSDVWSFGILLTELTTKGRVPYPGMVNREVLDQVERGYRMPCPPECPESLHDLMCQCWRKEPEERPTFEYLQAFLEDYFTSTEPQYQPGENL
Sequence of Calcium/calmodulin-dependent protein kinase type II subunit gamma (Homo sapiens) (Q13555 whole entry): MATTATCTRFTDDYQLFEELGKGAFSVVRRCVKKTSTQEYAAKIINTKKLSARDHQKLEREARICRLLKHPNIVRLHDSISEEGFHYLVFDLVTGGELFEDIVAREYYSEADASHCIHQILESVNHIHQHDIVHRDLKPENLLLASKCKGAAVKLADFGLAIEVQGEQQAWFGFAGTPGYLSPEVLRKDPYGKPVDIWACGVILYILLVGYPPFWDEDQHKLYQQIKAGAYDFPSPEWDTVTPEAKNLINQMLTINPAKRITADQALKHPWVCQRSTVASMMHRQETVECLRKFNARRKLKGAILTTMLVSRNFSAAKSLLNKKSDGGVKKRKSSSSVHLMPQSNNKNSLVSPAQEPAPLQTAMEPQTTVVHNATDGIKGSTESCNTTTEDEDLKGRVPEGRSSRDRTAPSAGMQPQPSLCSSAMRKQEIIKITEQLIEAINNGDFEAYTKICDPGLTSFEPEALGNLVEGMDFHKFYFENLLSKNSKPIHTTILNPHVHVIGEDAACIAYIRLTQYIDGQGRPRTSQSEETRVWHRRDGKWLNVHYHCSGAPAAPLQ
Sequence of Mast/stem cell growth factor receptor Kit (Homo sapiens), P10721 [V559D,T670I] (P10721 whole entry V559D/T670I): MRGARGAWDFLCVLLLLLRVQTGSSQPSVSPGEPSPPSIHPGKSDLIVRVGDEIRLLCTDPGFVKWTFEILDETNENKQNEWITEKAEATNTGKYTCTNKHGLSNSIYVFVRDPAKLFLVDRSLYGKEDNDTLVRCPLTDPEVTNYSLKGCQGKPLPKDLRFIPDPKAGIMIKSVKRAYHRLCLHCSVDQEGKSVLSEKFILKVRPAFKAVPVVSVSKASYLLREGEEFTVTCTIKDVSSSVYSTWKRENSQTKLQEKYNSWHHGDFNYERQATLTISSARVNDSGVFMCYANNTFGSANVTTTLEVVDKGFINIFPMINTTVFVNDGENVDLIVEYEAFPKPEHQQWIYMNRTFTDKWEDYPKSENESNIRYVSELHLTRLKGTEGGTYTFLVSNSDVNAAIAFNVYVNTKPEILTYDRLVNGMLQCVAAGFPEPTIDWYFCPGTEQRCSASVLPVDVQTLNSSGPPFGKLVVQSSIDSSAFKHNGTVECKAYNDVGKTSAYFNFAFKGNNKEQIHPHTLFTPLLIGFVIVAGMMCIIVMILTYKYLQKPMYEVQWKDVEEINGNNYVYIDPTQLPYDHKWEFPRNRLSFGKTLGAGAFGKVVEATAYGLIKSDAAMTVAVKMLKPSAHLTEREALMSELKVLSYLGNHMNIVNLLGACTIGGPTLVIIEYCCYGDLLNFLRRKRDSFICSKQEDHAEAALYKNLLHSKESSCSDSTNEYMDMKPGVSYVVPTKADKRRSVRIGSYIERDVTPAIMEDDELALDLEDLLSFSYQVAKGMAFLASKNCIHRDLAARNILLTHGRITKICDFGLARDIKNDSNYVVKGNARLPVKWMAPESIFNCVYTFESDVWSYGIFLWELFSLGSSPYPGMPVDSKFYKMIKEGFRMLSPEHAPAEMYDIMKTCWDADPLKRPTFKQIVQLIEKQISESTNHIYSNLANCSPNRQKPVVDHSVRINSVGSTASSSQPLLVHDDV

As to `CC#CC(=O)N1CCC[C@H]1c1nc(-c2ccc(C(=O)Nc3ccccn3)cc2)c2c(N)nccn12` [ACALABRUTINIB], the Activity in test [1] was determined as 86%; in test [2], 87%; in test [3], 87%; in [5], 90%; in test [6] it was 86%; in test [7] it was 78%. Also, the Activity was 61% in [8]; 2.1% in test [9]; 90% in test [10]; 55% in test [11]; 85% in test [12]; 70% in test [13]. Besides, the Activity in [14] worked out at 85%; in test [15] it was 6.4%; in test [16], 84%; in test [17], 87%; in test [18], 93%; in test [20], 86%. Also, the Activity in test [21] is 84%; in [22], 80%; in test [23], around 70%. Besides, the “inhibition (INH)” value in test [4] is recorded as 50%. The result with Splenocyte was Active. Besides, the inhibition entry in test [19] was “Active”.
